Measurements: PMC3600088 (Journal of medicinal chemistry, 2013)
Entries after “also recorded” stand apart in the source; their conditions may differ. Read-outs that look alike come from different tables or passages of the source.

Legend:
CMG2 = biological target: T1, CMG2 (Homo sapiens, UniProt P58335, C175A/R40C); experiment: CMG2-Protective antigen; format: binding; details: for inhibitory activity in CMG2 FRET assay: concentrations up to 300 μM
T1 sequence (P58335 40-217 R40C/C175A): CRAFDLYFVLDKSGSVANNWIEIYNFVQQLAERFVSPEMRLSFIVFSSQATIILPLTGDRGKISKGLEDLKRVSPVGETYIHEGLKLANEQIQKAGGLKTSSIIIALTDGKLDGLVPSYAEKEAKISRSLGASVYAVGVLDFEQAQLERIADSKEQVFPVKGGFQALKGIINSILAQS

H+, K+, ATPase = details: cited from earlier work
[1] = IP and orally at doses up to 30 mg/kg/day; cited from earlier work
bFGF-driven angiogenesis = experiment: Mouse corneal micropocket assay; format: in vivo, C57BL/6J mice; details: mice
How it was run: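 Pellets with 80 ng bFGF were implanted in C57BL/6J corneas, five mice per group. Test compound was given daily by oral gavage at 20 mg/kg in 5% ethanol, or IP at 10 mg/kg/day in 2.5% DMSO, 5% Cremophor EL, 5% Tween-80, 7.5% N-methyl-2-pyrrolidone, 0.9% NaCl. Controls received vehicle. Dosing began at implantation, and vascular area was measured by slit lamp on postoperative day 5 (~10 eyes/group, t-test).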

DNA polymerases = details: certain DNA polymerases; cited from earlier work
[2] = test system: human dermal microvascular endothelial cells (HMVEC-d); experiment: Endothelial cell migration assay; format: cell-based; details: ex vivo endothelial cell migration assay
How it was run: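 HMVEC-d kept in EGM-2 and used before passage 7, resuspended in EBM with 0.1% BSA. 20,000 cells were placed on fibronectin-coated 8.0 μm-pore polycarbonate transwell inserts over full-serum (5%) medium with or without test compound, and left to migrate 4 h. Top-side cells were removed, membranes fixed and Diff-Quick stained, and 4 10X fields counted. Counts were normalized to no-treatment control, with IC50 from a binding-isotherm fit. Two experiments, n=3 each.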

angiogenesis [3] = details: cited from earlier work
HMVEC-d cells = experiment: Endothelial cell proliferation assay; format: cell-based, human; details: at doses that inhibited migration, 24 and 72 hours
[4] = cited from earlier work
Caco-2 monolayers = details: cited from earlier work
[5] = cited from earlier work; remark: listed apart in the source
angiogenesis [6] = details: therapeutic concentrations; cited from earlier work

COC(=O)c1cc(O)c(O)c(O)c1 [Methyl Gallate]
inhibitory activity in CMG2 FRET assay (CMG2): None of these compounds exhibited any inhibitory activity

O=C(OC[C@H]1O[C@@H](OC(=O)c2cc(O)c(O)c(O)c2)[C@H](OC(=O)c2cc(O)c(O)c(O)c2)[C@@H](OC(=O)c2cc(O)c(O)c(O)c2)[C@@H]1OC(=O)c1cc(O)c(O)c(O)c1)c1cc(O)c(O)c(O)c1 [PGG, 1,2,3,4,6-penta-O-galloyl-β-D-glucopyranose]
IC50 (in words) (H+, K+, ATPase): submicromolar
ill effects [1]: without ill effects
inhibition of bFGF-driven angiogenesis (bFGF-driven angiogenesis; 10 mg/kg IP, 80 ng bFGF pellet): significantly inhibited
inhibition of bFGF-driven angiogenesis (vessel area) (bFGF-driven angiogenesis; 20 mg/kg/day by oral gavage, 80 ng bFGF pellet, day 5): significantly inhibited; also recorded: statistically significant
signs of toxicity (weight loss, hunched posture, behavioral abnormalities) (bFGF-driven angiogenesis; 10 mg/kg IP or 20 mg/kg/day oral): no obvious signs of toxicity
IC50 (in words) (DNA polymerases): submicromolar
IC50 of endothelial cell migration (in words) [2]: submicromolar
activity of HPLC fractions in the FRET assay (CMG2; fractions of the "tannic acid" sample): active
IC50 (in words) (CMG2; in vitro FRET binding assay): submicromolar
dose at which antiangiogenic activity has been evoked (angiogenesis [3]): 4 mg/kg
cytotoxic or cytostatic effects (HMVEC-d cells): no cytotoxic or cytostatic effects
plasma concentrations ([4]; intraperitoneal administration): single-digit micromolar
plasma concentrations ([4]; oral administration): submicromolar
circulating concentrations ([4]; oral dose of 80 mg/kg, experimental animals): < 1 µM
nature of transport (Caco-2 monolayers): saturable

CCCOC(=O)c1cc(O)c(O)c(O)c1 [Propyl Gallate]
inhibitory activity in CMG2 FRET assay (CMG2): None of these compounds exhibited any inhibitory activity

O=C(OC[C@H]1O[C@@H](OC(=O)c2cc(O)c(O)c(OC(=O)c3cc(O)c(O)c(O)c3)c2)[C@H](OC(=O)c2cc(O)c(O)c(OC(=O)c3cc(O)c(O)c(O)c3)c2)[C@@H](OC(=O)c2cc(O)c(O)c(OC(=O)c3cc(O)c(O)c(O)c3)c2)[C@@H]1OC(=O)c1cc(O)c(O)c(OC(=O)c2cc(O)c(O)c(O)c2)c1)c1cc(O)c(O)c(OC(=O)c2cc(O)c(O)c(O)c2)c1 [Tannic acid]
toxicity upon administration in mice [5]: toxic effects

COc1ccc2[nH]c([S+]([O-])Cc3ncc(C)c(OC)c3C)nc2c1 (centres unmarked) [omeprazole]
inhibition of angiogenesis (angiogenesis [6]): fails to inhibit angiogenesis

Protocatechillic acid
IC50 (CMG2): > 300 µM
